Assay results gathered from unrelated publications.
Lines come from different studies, so protocols differ.
Target: Myosin light chain kinase, smooth muscle (MYLK, Homo sapiens, UniProt Q15746)

C[C@@H]1CN(c2cc(-c3nn(C)c4ccc(OC5(C)CC5)cc34)ncn2)C[C@H](C)O1  remaining binding (cell-free assay, competition with immobilised ligand; 1 µM): 64%
O=C(c1ccc(Nc2ncc(Cl)c(-c3cc4ccccc4s3)n2)cc1)N1CCC(N2CCCC2)CC1  remaining binding (binding, competition with immobilised ligand; 1 µM): 54%
c1cncc(-c2cccc(Nc3nccc(NC4CCCCC4)n3)c2)c1  remaining binding (binding, competition with immobilised ligand; 10 µM): 62%
O=C(Nc1c[nH]nc1C(=O)NC1CCNCC1)c1cc(F)cc(F)c1  remaining binding (binding, competition with immobilised ligand; 1 µM): 100%
CO[C@@H](C)c1c(Nc2ccc([C@H](N(C)C(=O)C3CCS(=O)(=O)CC3)C(F)(F)F)cc2)cnc2cc(Cl)nn12  remaining binding (cell-free assay, competition with immobilised ligand; 1 µM): 95%
COc1cnc(Nc2cccc(S(N)(=O)=O)c2)nc1N1CCN(c2ccccc2)CC1  remaining binding (binding, competition with immobilised ligand; 1 µM): 70%
CN(C)c1nccc(-c2cnc3ncccn23)n1  remaining binding (binding; 1 µM): 94%
CCCCN(CCCC)C(=O)CN1C[C@H](c2cc(OC)c3c(c2)OCO3)[C@@H](C(=O)O)[C@@H]1CC(C)(C)CCC  remaining binding (cell-free assay, competition with immobilised ligand; 1 µM): 100%
O=C(c1ccc(Nc2ncc(Cl)c(-c3ccc(Cl)s3)n2)cc1)N1CCC(N2CCCC2)CC1  remaining binding (binding, competition with immobilised ligand; 1 µM): 66%
CC(=O)c1c(NS(C)(=O)=O)c2cc(-c3ccc(Cl)cc3)c(-c3ccc(Cl)cc3Cl)nc2n(C)c1=O  remaining binding (cell-free assay, competition with immobilised ligand; 1 µM): 93%
CN(C)c1nccc(-c2cnn3ncccc23)n1  remaining binding (binding; 1 µM): 63%
COc1cnc(Nc2cccc(S(N)(=O)=O)c2)nc1N1CCN(c2ccccc2)C(=O)C1  remaining binding (binding, competition with immobilised ligand; 1 µM): 97%
F[C@@H]1CCN(c2nccc(-c3cnn4ncccc34)n2)C1  remaining binding (binding; 1 µM): 72%
COc1ncc2cc3ccccc3nc2c1C#N  remaining binding (binding, competition with immobilised ligand; 5 µM): 92%
CC1CCCN1c1nccc(-c2cnn3ncccc23)n1 (centres unmarked)  remaining binding (binding; 1 µM): 97%
NS(=O)(=O)c1cc(NC(=O)C2(c3ccccc3Cl)CC2)ccc1Oc1cccc(Cl)c1  remaining binding (cell-free assay, competition with immobilised ligand; 1 µM): 72%
CN(C)c1ncc(F)c(-c2cnn3ncccc23)n1  remaining binding (binding; 1 µM): 98%
O=C(c1ccc(Nc2nccc(-c3cc4ccccc4s3)n2)cc1)N1CCC(N2CCCC2)CC1  remaining binding (binding, competition with immobilised ligand; 1 µM): 61%
N[C@@H]1CCN(c2nccc(-c3cnn4ncccc34)n2)C1  remaining binding (binding; 1 µM): 100%
COc1cccc(CNC(=O)c2nc3scc(COCc4ccc(C(=O)O)cc4)c3c(=O)[nH]2)c1  remaining binding (cell-free assay, competition with immobilised ligand; 1 µM): 100%
